Legend:
LcTPS3 = test: malachite green phosphate-release assay, Michaelis-Menten fit; assay type: biochemical, Liriodendron chinense; conditions: 5 mM MgCl2, 50 mM MOPS pH 7.0 (optimum printed as pH 7.5), 35 °C, FPP 0-25 μM
Summary of the method: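 Recombinant His-tagged enzyme was expressed from pET-28a(+) in E. coli BL21(DE3) pLysS, induced with 1 mM IPTG at 16 °C for 16 h, and bead-purified. FPP (0–25 μM) was reacted with 5 mM MgCl2 in 50 mM MOPS pH 7.0 at 35 °C for 15 min. Phosphatase-released phosphate was read by malachite green at 620 nm. Km came from a Michaelis–Menten fit of initial velocity versus [FPP].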

STpGMAS = target: T1, STpGMAS (Tanacetum parthenium, UniProt F8UL80); test: GC-MS of germacrene A from yeast expressing the synthase with ERG20; assay type: cell-based; conditions: S. cerevisiae JCR27, endogenous FPP
T1 sequence (F8UL80 1-559): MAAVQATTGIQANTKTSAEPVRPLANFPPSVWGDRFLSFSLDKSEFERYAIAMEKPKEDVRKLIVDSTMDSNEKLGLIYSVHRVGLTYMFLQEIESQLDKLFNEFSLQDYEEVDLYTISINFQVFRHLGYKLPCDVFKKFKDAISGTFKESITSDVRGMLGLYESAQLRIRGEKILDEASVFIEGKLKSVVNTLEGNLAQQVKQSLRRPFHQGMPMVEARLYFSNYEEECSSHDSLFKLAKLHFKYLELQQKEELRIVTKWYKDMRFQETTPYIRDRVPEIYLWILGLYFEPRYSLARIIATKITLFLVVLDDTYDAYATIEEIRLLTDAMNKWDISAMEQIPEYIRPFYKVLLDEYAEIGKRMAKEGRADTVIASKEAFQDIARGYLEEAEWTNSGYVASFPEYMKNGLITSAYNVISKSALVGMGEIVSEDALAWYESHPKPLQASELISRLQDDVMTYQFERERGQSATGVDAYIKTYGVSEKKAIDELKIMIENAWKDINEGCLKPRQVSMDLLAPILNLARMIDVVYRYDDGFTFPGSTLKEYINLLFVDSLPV

LsLTC2 = target: T2, LsLTC2 (Lactuca sativa, UniProt Q8S3A5); test: as above; assay type: cell-based; conditions: S. cerevisiae JCR27, endogenous FPP
T2 sequence (Q8S3A5 1-557): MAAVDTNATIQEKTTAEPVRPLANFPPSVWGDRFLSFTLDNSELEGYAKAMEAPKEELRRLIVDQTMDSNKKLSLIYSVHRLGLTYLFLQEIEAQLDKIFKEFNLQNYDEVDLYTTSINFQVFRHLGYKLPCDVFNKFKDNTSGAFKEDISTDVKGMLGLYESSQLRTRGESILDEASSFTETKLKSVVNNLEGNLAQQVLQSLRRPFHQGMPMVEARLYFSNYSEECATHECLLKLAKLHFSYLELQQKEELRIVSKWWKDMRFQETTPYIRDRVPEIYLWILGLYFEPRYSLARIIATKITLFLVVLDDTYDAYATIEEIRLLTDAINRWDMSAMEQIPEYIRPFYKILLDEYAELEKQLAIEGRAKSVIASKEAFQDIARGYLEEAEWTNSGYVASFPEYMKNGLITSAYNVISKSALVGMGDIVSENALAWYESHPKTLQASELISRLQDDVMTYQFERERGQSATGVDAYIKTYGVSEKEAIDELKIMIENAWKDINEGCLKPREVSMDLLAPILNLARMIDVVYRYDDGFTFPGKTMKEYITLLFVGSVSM

CC(C)=CCC/C(C)=C/CC/C(C)=C/COP(=O)(O)OP(=O)(O)O [FPP]
Km (LcTPS3): 17.7 ± 0.47 µM | GC-MS of germacrene A from yeast expressing the synthase with ERG20 (STpGMAS): co‐expressed LcTPS3, NPGAS, LsLTC2 and STpGMAS with a yeast–derived farnesyl diphosphate synthase (EGR20) | GC-MS of germacrene A from yeast expressing the synthase with ERG20 (LsLTC2): co‐expressed LcTPS3, NPGAS, LsLTC2 and STpGMAS with a yeast–derived farnesyl diphosphate synthase (EGR20)

From PMC12120886 (Plant Biotechnology Journal, 2025)
